In ChEMBL document CHEMBL2029267, “Rapid assembly of a library of lipophilic iminosugars via the thiol-ene reaction yields promising pharmacological chaperones for the treatment of Gaucher disease” (J Med Chem, 2012):
Residue numbers refer to the chain shown, from its start. pKi: −log10 of the molar value. The source made the active and inactive calls. No cut-off for these calls is given here.

Tests used:
Homo sapiens [1] = species: Homo sapiens; test: Activation of intracellular glucocerebrosidase p.L444P mutant in gaucher patient fibroblast using 4-methylumbelliferyl beta-D-glucopyranoside as substrate assessed as concentration at which 50% of maximum increase in activity
[2] = system: T1, Lysosomal acid glucosylceramidase (Homo sapiens), P04062 [N409S]; test: Activation of intracellular glucocerebrosidase p.N370S mutant in gaucher patient fibroblast using 4-methylumbelliferyl beta-D-glucopyranoside as substrate assessed as concentration at which 50% of maximum increase in activity
T1 sequence (whole entry): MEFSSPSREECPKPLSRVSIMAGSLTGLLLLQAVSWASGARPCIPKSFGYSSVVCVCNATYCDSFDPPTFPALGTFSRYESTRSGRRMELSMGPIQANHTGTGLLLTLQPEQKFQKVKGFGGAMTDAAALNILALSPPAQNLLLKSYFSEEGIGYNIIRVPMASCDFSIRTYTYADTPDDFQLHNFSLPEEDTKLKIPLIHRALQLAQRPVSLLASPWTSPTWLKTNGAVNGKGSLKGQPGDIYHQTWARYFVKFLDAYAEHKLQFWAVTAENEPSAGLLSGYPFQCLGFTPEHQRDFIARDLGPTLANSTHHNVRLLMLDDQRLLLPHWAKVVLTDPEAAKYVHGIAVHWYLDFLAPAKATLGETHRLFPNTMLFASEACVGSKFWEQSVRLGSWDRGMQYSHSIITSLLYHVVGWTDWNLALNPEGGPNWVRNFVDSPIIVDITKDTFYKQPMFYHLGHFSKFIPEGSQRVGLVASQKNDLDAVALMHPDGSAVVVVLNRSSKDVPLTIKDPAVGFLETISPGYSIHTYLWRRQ

Homo sapiens [3] = species: Homo sapiens; test: Activation of intracellular glucocerebrosidase p.L444P mutant in gaucher patient fibroblast using 4-methylumbelliferyl beta-D-glucopyranoside as substrate relative to control
[4] = system: T1, Lysosomal acid glucosylceramidase (Homo sapiens), P04062 [N409S]; test: Activation of intracellular glucocerebrosidase p.N370S mutant in gaucher patient fibroblast using 4-methylumbelliferyl beta-D-glucopyranoside as substrate relative to control
[5] = molecular target: T2, Lysosomal acid glucosylceramidase (Homo sapiens, UniProt P04062); test: Competitive inhibition of wild type human glucocerebrosidase using 2,4-dinitrophenyl beta-D-glucopyranoside as substrate after 3 mins by Dixon and Line-Weaver Burk plot analysis at pH 5
T2 sequence (P04062 whole entry): T1 sequence (whole entry) with S409N
Procedure, shortened: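 Continuous UV assay with 4.0 nM GBA and 2,4-dinitrophenyl β-D-glucoside, started by adding enzyme. A400 was followed, linear over 3 min. Three substrate levels were run at about seven inhibitor levels (0.2–5 Ki), with nonlinear fit to a competitive model checked by Dixon and Lineweaver–Burk plots.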

[6] = molecular target: Lysosomal alpha-glucosidase (Homo sapiens) (UniProt P10253); test: Inhibition of human lysosomal alpha-glucosidase using 4-methylumbelliferyl alpha-D-glucopyranoside as substrate at 200 uM by fluorimetric analysis
Procedure, shortened: (§1)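 Enzyme source was a lysosomal-enzyme-enriched ConA-bound human placental fraction, run in 100 mM citrate–phosphate pH 4.5 with 0.025% human serum albumin at 37 °C. Compound was tested at 200 μM in triplicate. An equal volume of 4-MU substrate was added: α-Glc 3.0 mM (α-glucosidase), α-Gal 1.0 mM (α-galactosidase), β-Gal 0.5 mM (β-galactosidase). Reactions were stopped with 4-fold excess 100 mM aminomethylpropanol and fluorescence read at 365/460 nm.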

Homo sapiens [7] = species: Homo sapiens; test: Inhibition of human lysosomal alpha-galactosidase using 4-methylumbelliferyl alpha-D-galactopyranoside as substrate at 200 uM by fluorimetric analysis
Procedure, shortened: as §1

[8] = molecular target: T3, Lysosomal acid glucosylceramidase (Homo sapiens) (UniProt P04062); test: Thermal denaturation of human glucocerebrosidase by differential scanning fluorimetry assessed as change in melting temperature at 100 uM and pH 7
T3 sequence (whole entry): T1 sequence (whole entry) with S409N

[9] = molecular target: T4, Beta-galactosidase (Homo sapiens) (UniProt P16278); test: Inhibition of human lysosomal beta-galactosidase using 4-methylumbelliferyl beta-Dgalactopyranoside as substrate at 200 uM by fluorimetric analysis
T4 sequence (whole entry): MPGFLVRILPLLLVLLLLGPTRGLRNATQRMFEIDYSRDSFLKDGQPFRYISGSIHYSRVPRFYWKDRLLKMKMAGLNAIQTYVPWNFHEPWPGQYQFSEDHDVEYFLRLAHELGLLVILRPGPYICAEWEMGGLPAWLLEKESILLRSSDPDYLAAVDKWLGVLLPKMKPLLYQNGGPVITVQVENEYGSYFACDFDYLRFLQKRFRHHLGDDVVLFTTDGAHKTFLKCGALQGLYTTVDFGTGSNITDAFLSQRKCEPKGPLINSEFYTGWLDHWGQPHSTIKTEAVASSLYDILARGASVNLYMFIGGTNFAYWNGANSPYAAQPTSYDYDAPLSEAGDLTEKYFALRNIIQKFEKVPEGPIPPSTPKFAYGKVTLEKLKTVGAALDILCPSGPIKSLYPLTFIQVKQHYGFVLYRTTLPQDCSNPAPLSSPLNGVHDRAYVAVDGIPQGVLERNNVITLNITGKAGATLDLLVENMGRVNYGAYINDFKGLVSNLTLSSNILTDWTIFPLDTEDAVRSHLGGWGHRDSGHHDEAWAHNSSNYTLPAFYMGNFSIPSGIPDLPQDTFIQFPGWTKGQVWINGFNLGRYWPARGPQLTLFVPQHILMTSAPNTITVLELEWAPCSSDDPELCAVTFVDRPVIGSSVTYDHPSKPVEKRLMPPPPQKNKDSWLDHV
Procedure, shortened: as §1

[10] = molecular target: T2, Lysosomal acid glucosylceramidase; test: Competitive inhibition of wild type human glucocerebrosidase using 4-methylumbelliferyl beta-D-glucopyranoside as substrate after 15 mins by Dixon and Line-Weaver Burk plot analysis […]

| Activity (Homo sapiens [1]) [nM] | Activity [2] [nM] | fold change (FC) (Homo sapiens [3]) | fold change (FC) [4] | pKi [5] | inhibition [6] | inhibition (Homo sapiens [7]) | deltaTm [8] [K] | inhibition [9] | pKi [10] | Structure (SMILES) |
| --- | --- | --- | --- | --- | --- | --- | --- | --- | --- | --- |
| 2.2 | 38 | 1.4 | 2.3 | 7.12 | inactive | inactive | 7.8 | inactive |  | CC(C)SCC[C@H]1NC[C@@H](O)[C@H](O)[C@H]1O |
| 500 | 800 | 1.3 | 2.7 | 6.60 | inactive | inactive | 10 | inactive |  | CCN(CC)C(=O)CCCSCC[C@H]1NC[C@@H](O)[C@H](O)[C@H]1O |
| 1700 | 1800 | 1.3 | 1.4 | 5.57 | inactive | inactive | 3.4 | inactive |  | C=C[C@H]1NC[C@@H](O)[C@H](O)[C@H]1O |
| 0.3 | 1.2 | 1.2 | 2 |  | inactive | inactive | 14 | inactive | 8.36 | CC(C)CCSCC[C@H]1NC[C@@H](O)[C@H](O)[C@H]1O |
| 44600 | 24000 | 1.1 | 1.5 |  | inactive | inactive | 3.6 | inactive |  | O[C@H]1[C@H](O)CNC[C@@H]1O |
| 0.6 | 1.3 | 1.3 | 2.2 |  | inactive | inactive | 13 | inactive | 8.40 | O[C@@H]1[C@@H](O)[C@@H](CCSC2CCCCC2)NC[C@H]1O |
| 2900 | 2700 | 1.3 | 2.7 | 6.70 | inactive | inactive | 8.2 | inactive |  | CCCC(=O)NCCSCC[C@H]1NC[C@@H](O)[C@H](O)[C@H]1O |
| 300 | 600 | 1.3 | 2.5 | 6.74 | inactive | inactive | 7 | inactive |  | CCSCC[C@H]1NC[C@@H](O)[C@H](O)[C@H]1O |
| 7000 |  | 1.2 | 2.1 | 5.96 | inactive | inactive | 4.4 | inactive |  | CC[C@H]1NC[C@@H](O)[C@H](O)[C@H]1O |
| 1.2 | 5.3 | 1.4 | 2.2 |  | inactive | inactive | 11 | inactive | 8.22 | O[C@@H]1[C@@H](O)[C@@H](CCSC2CCCC2)NC[C@H]1O |
| 2.1 | 2.8 | 1.1 | 2.2 |  | inactive | inactive | 14 | inactive | 8.52 | O[C@@H]1[C@@H](O)[C@@H](CCSCCc2ccccc2)NC[C@H]1O |
| 64 | 90 | 1.1 | 2.3 |  | inactive | inactive | 11 | inactive | 7.92 | O=C(NCCSCC[C@H]1NC[C@@H](O)[C@H](O)[C@H]1O)Nc1ccccc1 |
| 63 | 190 | 1.3 | 2.5 | 7.52 | inactive | inactive | 11 | inactive |  | O=C(CSCC[C@H]1NC[C@@H](O)[C@H](O)[C@H]1O)NCc1ccccc1 |
| 2.6 | 1.6 | 1.1 | 2.1 |  | inactive | inactive | 13 | inactive | 7.72 | O[C@@H]1[C@@H](O)[C@@H](CCSCc2ccccc2)NC[C@H]1O |
| 25 | 49 | 1.2 | 2.3 | 7.54 | inactive | inactive | 8.4 | inactive |  | CC(C)(C)SCC[C@H]1NC[C@@H](O)[C@H](O)[C@H]1O |
| 12 | 18 | 1.3 | 2.4 |  | inactive | inactive | 11 | inactive | 7.74 | CCCCSCC[C@H]1NC[C@@H](O)[C@H](O)[C@H]1O |
| 1500 | 4500 | 1.3 | 3.2 | 6.35 | inactive | inactive | 7.6 | inactive |  | O=C(CCCSCC[C@H]1NC[C@@H](O)[C@H](O)[C@H]1O)N1CCOCC1 |
